Data set [1] addresses T1, ICOS-ICOSL (Homo sapiens, UniProt O75144+Q9Y6W8).
T1 sequence (O75144 whole entry): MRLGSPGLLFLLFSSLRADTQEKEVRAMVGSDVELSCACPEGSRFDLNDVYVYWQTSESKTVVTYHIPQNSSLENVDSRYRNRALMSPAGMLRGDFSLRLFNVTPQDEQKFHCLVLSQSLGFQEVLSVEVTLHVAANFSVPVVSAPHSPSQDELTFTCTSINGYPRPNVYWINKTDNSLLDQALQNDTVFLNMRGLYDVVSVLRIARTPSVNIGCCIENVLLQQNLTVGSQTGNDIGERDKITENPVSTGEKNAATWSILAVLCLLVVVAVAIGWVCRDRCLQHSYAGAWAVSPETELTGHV
T1 sequence (Q9Y6W8 whole entry): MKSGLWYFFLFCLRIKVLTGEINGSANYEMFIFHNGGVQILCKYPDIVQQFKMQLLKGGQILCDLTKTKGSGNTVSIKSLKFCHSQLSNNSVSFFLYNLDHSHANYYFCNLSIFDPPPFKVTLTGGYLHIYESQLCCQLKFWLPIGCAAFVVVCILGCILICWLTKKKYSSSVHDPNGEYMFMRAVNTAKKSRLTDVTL
In words: Inhibition of C-terminal IgG1 Fc region fused human ICOS extracellular domain (1 to 141 residues)/C-terminal polyhistidine tagged human ICOSL extracellular domain (1 to 258 residues) interaction incubated for 1 hr by TR-FRET assay. It counts as protein assay. The procedure, abridged: (§1)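 Fc-tagged human ICOS and His-tagged ICOSL, 10 nM each final, with Tb cryptate anti-His mAb (1 nM) donor and XL665 anti-human Ab (10 nM) acceptor. Compounds in DMSO (0.1%)/PBS pH 7.4, 1 h at room temperature. Read 665/620 nm ratio ×100 with 340 nm excitation. Percent inhibition scaled 0% (DMSO) to 100% (1 μM anti-ICOS mAb). Triplicate, single run. Single-dose screen at 50 μM final; IC50 from dose–response.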

Data set [2] concerns the target T2, ICOS-ICOSL (Homo sapiens) (UniProt O75144+Q9Y6W8). Nature of the data set: Inhibition of C-terminal IgG1 Fc region fused human ICOS extracellular domain (1 to 141 residues)/C-terminal polyhistidine tagged human ICOSL extracellular domain (1 to 258 residues) interaction assessed as reduction in FRET signal at 50 uM incubated for 1 hr by TR-FRET assay relative to control. It is filed as protein assay. The procedure, abridged: as §1

Data set [3] concerns the target T1, ICOS-ICOSL. In words: Inhibition of ICOS (unknown origin)/C-terminal IgG1 FC region fused human ICOSL interaction by ELISA. It is filed as protein assay. The essentials: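 Commercial ICOS/ICOSL ELISA kit, run per manufacturer's protocol. Anti-ICOS antagonist mAb as positive control. Triplicate, single run.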
Background: In an ELISA, binding on a coated surface is turned into a signal by an enzyme label.

Data set [4] can be described thus: Stability in simulated gastric fluid at pH 1.6. It counts as ADME. The note with it: simulated gi fluid.
The nature of data set [5]: Metabolic stability in human plasma measured at 120 mins. It is filed as ADME, cell-free. The note with it: 2 h.
Data set [6] can be described thus: Metabolic stability in rat liver microsomes. It counts as ADME, Microsome. A general note: Microsomes from liver hold many membrane-bound enzymes, among them those of drug oxidation.
Data set [7] in a line: Stability in simulated intestinal fluid at pH 6.5. It is filed as ADME. To be noted: simulated gi fluid.
A further data set relates to HEL 299. In words: Cytotoxicity against human HEL 299 cells. It is filed as toxicity, cell-based.
Data set [8] addresses T2, ICOS-ICOSL (Homo sapiens). In words: Inhibition of human ICOS expressed in Jurkat T cells coexpressing TCR/CD3 and NanoLuc luciferase reporter/ICOSL (unknown origin) expressed in CHO-K1 cells interaction assessed as reduction in luminescence. It counts as cell-based. To be noted: dose 5-20 µM. The essentials:
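Commercial blockade kit, run per manufacturer's protocol. ICOS effector Jurkat cells (NanoLuc reporter) co-cultured with ICOSL/CHO-K1 cells carrying a TCR/CD3 activator. Compound tested at 5, 10 and 20 μM; anti-ICOS mAb (100 nM) as positive control. Luminescence compared with untreated control. Triplicate, single run.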
On the technique in general: In a reporter assay the amount or activity of a reporter protein is the signal.

Broadly, the IC50 is the concentration that gives 50% inhibition. A lower IC50 goes with greater potency in that assay. Broadly, the inhibition is the change of the read-out against control, counted positive when it falls.

As for `O=C(Nc1ccc(Cl)cc1)c1c(O)ccc2c1[nH]c1ccccc12`, at ICOS-ICOSL [1], the IC50 is greater than 50 µM.

The compound `O=C(Cc1ccccn1)Nc1cc(Cl)cc2c1[nH]c1cnccc12` had an IC50 against ICOS-ICOSL [1] of 37.1 µM.

The compound `COc1c(Cl)cc2c([nH]c3cnccc32)c1NC(=O)c1cncnc1C` showed an IC50 on ICOS-ICOSL [1] of 5.65 µM.

Take `O=C(Nc1ccc(Cl)cc1)c1cc2c(cc1O)[nH]c1ccccc12`: the IC50 on ICOS-ICOSL [1] was greater than 50 µM.

For `O=C(Nc1cc(Cl)cc2c1[nH]c1cnc(NCc3ccccc3)cc12)c1ccncc1`, the midpoint of inhibition at ICOS-ICOSL [1], the IC50, lay at 18.4 µM.

Consider `COc1c(Cl)cc2c([nH]c3cnccc32)c1NC(=O)c1cccnc1C`, for which, in data set [2], the inhibition was greater than 90%. The figures for the IC50 at ICOS-ICOSL [3] and at ICOS-ICOSL [1] were 10.3 µM and 12.2 µM, respectively.

On ICOS-ICOSL [1], `O=C(Nc1cc(Cl)cc2c1[nH]c1cnc(NCc3ccccc3)cc12)c1ccccn1` gave an IC50 of 15.5 µM.

In the case of `O=C(Nc1cc(Cl)cc2c1[nH]c1cnccc12)c1ccccc1`, the IC50 at ICOS-ICOSL [1] is greater than 50 µM.

At ICOS-ICOSL [1], `COc1ccccc1C(=O)Nc1cc(Cl)cc2c1[nH]c1cnccc12` gave a half-inhibitory concentration (IC50) of 43.7 µM.

With `CCOc1ccc(-c2nc(C(=O)Nc3ccccc3Cl)cc3c2[nH]c2ccccc23)cc1OC`, the IC50 against ICOS-ICOSL [1] was greater than 50 µM.

For the compound `COc1ccc(C(=O)Nc2cc(Cl)cc3c2[nH]c2cnccc23)cc1`, inhibition at ICOS-ICOSL [1] was half-maximal at 49.3 µM (IC50).

Regarding `O=C(Nc1cc(Cl)cc2c1[nH]c1cnccc12)c1ccccn1`, the IC50 against ICOS-ICOSL [1] was 28.6 µM.

`COc1cccc(C(=O)Nc2cc(Cl)cc3c2[nH]c2cnccc23)c1` showed an IC50 against ICOS-ICOSL [1] of 36.7 µM.

`O=C(Nc1cc(Cl)cc2c1[nH]c1cnccc12)c1cccnc1` showed an IC50 on ICOS-ICOSL [1] of 13.9 µM.

Take `CC1(C)CN[C@@H](C(=O)Nc2cc(Cl)cc3c2[nH]c2cnccc23)CO1`: the half-maximal inhibitory concentration (IC50) on ICOS-ICOSL [1] came to 11.1 µM.

At ICOS-ICOSL [1], `O=C(Nc1cc(Cl)cc2c1[nH]c1cnccc12)c1ccncc1` came in with an IC50 of 31 µM.

On to `O=C(Nc1cc(Cl)cc2c1[nH]c1cnc(NCc3ccccc3)cc12)c1cccnc1`, for which the Stability entry in data set [4], in data set [5], in data set [6] and in [7] was “Stable” in each case. At ICOS-ICOSL [1], this compound gave a concentration for half-maximal inhibition (IC50) of 4.68 µM. Moreover, in the data set on HEL 299, the Activity result is “Non-Toxic”. Besides, in data set [8], the inhibition result is “Dose-Dependent Effect”.
